Compounds with a hit are over-represented: about 1.7% of the library has one in this group of screens.
IDE cell inh = inhibitors of human insulin-degrading enzyme in cells | inhibition, % at 5.59 µM | HEK cells, FAbetaB cleavage, fluorescence polarization | AID 434962 | 320,000 tested, 0.41% active | P14735;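 active = percent inhibition above the average of all tested compounds plus 3 SD, set per screening campaign, cut at about 16% in these data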;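 note: IDE supplied by intact live HEK cells; FP after avidin binding of uncleaved biotin substrate so inhibition keeps polarization high; 0% = DMSO wells and 100% = 60 µM reference IDE inhibitor Ii1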
Rpn11 block = inhibitors of human proteasome Rpn11; O00487; human 26S proteasome, Ub4-pepOG fluorescence polarization; 20S core pre-blocked with epoxomicin; inhibition, % at 20 µM; 360,000 tested, 0.59% active;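 active = inhibition at 20 µM, scaled to each plate's controls, above about 33%, limit read from the data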
Target sequence (O00487 whole entry, looked up): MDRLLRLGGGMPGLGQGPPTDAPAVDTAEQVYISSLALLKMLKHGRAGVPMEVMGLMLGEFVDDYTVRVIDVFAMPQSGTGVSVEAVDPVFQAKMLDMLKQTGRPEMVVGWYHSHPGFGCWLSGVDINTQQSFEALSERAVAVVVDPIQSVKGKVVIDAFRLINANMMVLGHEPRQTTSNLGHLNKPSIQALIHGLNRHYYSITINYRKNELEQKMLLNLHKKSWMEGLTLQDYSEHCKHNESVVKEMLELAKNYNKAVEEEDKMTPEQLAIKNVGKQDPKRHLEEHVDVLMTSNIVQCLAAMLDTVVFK
CSN inh = blocks human CSN-mediated cullin deneddylation; Purified CSN, SCF-Nedd8-OG deneddylation, fluorescence polarization; 360,000 tested, 0.38% active; AID 651999; inhibition, % at 12.5 µM;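 active = pattern-corrected inhibition above about 35%, with an unprinted fluorescence ratio check between 0.5 and 1.5, limit read from the data, passing the limit was not always enough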;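 note: 0% = enzyme with substrate and 100% = substrate without enzyme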
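Assay system: HEK293T-derived human Csn5 enzyme; quantity: 0.24 nM enzyme; medium: Tris/NaCl/DTT buffer, pH 7.5; also added: substrate SCFSkp2-Nedd8OG, 10 nM; doses: 12.5 µM compound; schedule: 90 min reaction at room temperature; signal: FP; read-out: % inhibition of substrate cleavage by Csn5; benchmarks: substrate-only high control, full reaction low control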
TPT1 inhibitor = C. albicans TPT1 enzyme inhibition. AID 1962. 300,000 tested, 0.81% active. inhibition, % at 5 µM. recombinant caTPT1, FP RNA substrate dephosphorylation;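 active = inhibition above the mean of all tested compounds plus 3 SD, set per screening campaign, cut at about 24% in these data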;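 note: plate controls were DMSO alone for no effect and ferristatin control at 100 nM for full effect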
HNF4A DNA FP = change in binding of human HNF4 alpha to DNA; 360,000 tested, 0.3% active; AID 1224865; activity change, % at 10 µM; HNF4a-FITC DNA binding, fluorescence polarization, 1 h; in the data active = activity change above about 30%, passing the limit was not always enough
IDE cell activ = IDE (human) activation, cell-based; 340,000 tested, 0.073% active; P14735; HEK cells, FAbeta-B cleavage, fluorescence polarization; 0% vehicle, 100% cell-free pure enzyme wells; activation, % at 5.96 µM;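 active = activation above the mean of all tested compounds plus 3 SD, set per screening campaign, cut at about 17% in these data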
Rpn11 inh conf = Rpn11 inhibition confirmation, single concentration | shares compounds with Rpn11 block | purified human 26S proteasome, Ub4-pepOG fluorescence polarization; proteasome pretreated with epoxomicin | inhibition, % at 20 µM | 1,900 tested, 29% active | AID 602318
MMP-2 inh = blocks human MMP-2, flagging nonselective RPN11 hits; shares compounds with Rpn11 block; recombinant MMP-2, FRET peptide cleavage fluorescence; inhibition, % at 20 µM; 1,900 tested, 4% active; AID 602330;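 note: human MMP-2 activated beforehand with APMA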
Thrombin FP = thrombin (bovine) inhibition counter-screen; shares compounds with Rpn11 block; bovine thrombin cleavage of Ub4-pepOG, fluorescence polarization; inhibition, % at 20 µM; 1,900 tested, 13% active;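 active = mean inhibition at least 40% at 20 µM, or signal 3 deviations below plate average, so some actives read negative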;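 note: plate controls were thrombin with DMSO for no effect and buffer wells lacking thrombin for full effect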
An asterisk follows results filed as active; . = no result given. Cut-off read from the data, not from the text of the source, unless noted: active = inhibition above about 40%; inactive = the rest.

SMILES	IDE cell inh	Rpn11 block	CSN inh	TPT1 inhibitor	HNF4A DNA FP	IDE cell activ	Rpn11 inh conf	MMP-2 inh	Thrombin FP
S=C(NNc1ccnc2cc(Cl)ccc12)Nc1ccc(Cl)cc1Cl	13	44*	10	10	-9	-9	15	48*	-40
COc1ccc(C2SCC(=O)N2c2c(C)n(C)n(-c3ccccc3)c2=O)cc1OC (stereo not given)	1	31*	-9	0	0	0	-2	-29	1
CCNC(=S)NNC(=O)c1cccc(Br)c1	2	28*	-3	-3	1	7	-1	9	-7
Cc1ccc(S(=O)(=O)N2CCC(C(=O)OCC(=O)N3C(C)CCCC3C)CC2)cc1C (stereo not given)	.	7	1	.	-1	.	.	.	.
CCOc1ccc(Cl)cc1-c1cc(C(=O)Nc2ccc(C(C)C)cc2)[nH]n1	.	2	-1	.	-3	.	.	.	.
O=C(CC[C@H]1O[C@@H](n2ccc(=O)[nH]c2=O)[C@H](O)[C@@H]1O)N[C@@H](Cc1ccccc1)C(=O)NCC1CCCO1 (stereo not given in full)	.	-8	1	.	4	.	.	.	.
CCOC(=O)C1=C(C)N=c2sc(=Cc3cc(Cl)c(OCC(=O)O)c(OC)c3)c(=O)n2C1c1ccccc1Cl (stereo not given)	.	51*	24	.	13	.	34	-20	65*
O=C(N/N=C/c1ccc2c(c1)OCO2)c1sc2cc(Cl)ccc2c1Cl	4	105*	0	1	4	5	3	-31	-1
CC(C)S(=O)(=O)C1=NSC2=NC(=O)/C(=C\c3ccc(-c4cccc(C(=O)O)c4)o3)C(=N)N21	.	69*	15	.	24	7	30	0	21
O=c1ccn([C@@H]2O[C@H](CNCc3cccn3-c3nccs3)[C@@H](O)[C@H]2O)c(=O)[nH]1	.	-5	1	.	2	.	.	.	.
COc1ccccc1Cc1c(-c2ccc(C)cc2)nc2ccc(Br)cn12	.	48*	100*	.	11	.	7	-37	0
CCOC(=O)C1=C(c2ccccc2)NC(=S)NC1C (stereo not given)	4	112*	4	-3	3	7	-14	-39	-26
COc1cc(/C=C2/SC(=Nc3ccc(O)cc3)NC2=O)cc(OC)c1O	58*	59*	4	13	5	-113	1	-24	7
CCCCn1nnnc1C(c1cc2ccccc2o1)N1CCN(CC(=O)N2CCCC2)CC1 (stereo not given)	.	.	4	.	2	.	.	.	.
COc1ccc(C2CC(c3cccc([N+](=O)[O-])c3)=NN2/C(C)=C/C(C)=O)cc1 (stereo not given)	.	90*	57*	.	87*	.	142*	-4	151*
CC(=O)Nc1ccc(S(=O)(=O)Nc2nc3ccccc3nc2Nc2cccc(O)c2)cc1	-1	0	2	3	-1	0	.	.	.
COc1ccc2cc(C#N)c(SCC(=O)N3CC(=O)Nc4ccccc43)nc2c1	4	48*	-8	3	-1	6	-4	-42	-20
Cc1ccnc(NC(=O)Nc2ccc3c(c2)N(C)C(=O)CS3)c1	3	84*	13	4	14	3	19	-49	15
Cc1nc(N2N=C(c3ccc(Cl)cc3)CC2c2ccco2)sc1C(=O)N(C)C (stereo not given)	8	16	2	-2	-1	-1	.	.	.
O=C(CN1CCN(c2nc(-c3ccc(Cl)cc3)cs2)CC1)NCc1ccco1	15	51*	6	21	7	-13	44*	78*	23
COc1ccc(COc2ccsc2C(=O)Nc2ccc(Cl)c(Cl)c2)cc1	-3	44*	-3	3	1	-4	9	-20	-13
CC1(C)N=C(N)N=C(N)N1c1ccc(OCC(=O)Nc2ccccc2)c(Cl)c1	.	2	3	.	1	.	.	.	.
COc1cccc(C(C(=O)NC2CCCC2)N2CCN(c3cc(C)nc4ccccc34)CC2)c1OC (stereo not given)	.	.	0	.	1	.	.	.	.

Bioassay records (PubChem)
